Screening data (PubChem)
INS-1E rescue – protection of INS-1E cells from cytokine death, primary screen, ATP luminescence, single point. INS-1E cytokine-induced death, 48 h; normalised: neutral wells 0, positive control 100. protection from cytokine-induced ATP loss, % at 10 µM. 0.1% of 20,000 active;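 active = mean replicate protection from cytokine-induced ATP loss at least 50% and at least 75% of replicates each reaching 50%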
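Assay system: INS-1E rat insulinoma cells. Amount: 8000 cells per well. Medium: phenol-red-free RPMI with 5% fetal bovine serum. Reagent: IL-1β, TNF-α and IFN-γ cytokine mix. Doses: one compound concentration, pin transfer. Schedule: 48 h co-treatment, 10 min post-lysis read. Detection: CellTiter-Glo luminescence measuring cellular ATP.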
A1 apoptosis 2 – A1 inhibitors via caspase activation, primary screen, cell-based, luminescence, HTS, two replicates. MEF A1-2A-BIM cells, caspase-Glo luminescence, 3 h; percent of clofoctol response, DMSO zero. caspase activation, % (no concentration beside the values). 24,000 tested, under 10 active; in the data active = caspase activation above about 5.9%
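Test system – A1-2A-BIM-expressing MEF cells · Input – 2500 cells/well · Medium – RPMI-1640 growth medium with 10% FBS · Compound dosing – 50 nL pinned compound · Timing – 3 h compound exposure at 37 °C · Technique – Caspase-Glo luminescence (DEVD substrate) · Evaluation – Caspase-3/7 activity from luminescence increase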
T cruzi HTS – inhibitors of intracellular Trypanosoma cruzi, primary screen, cell-based, plate reader, single point, set 2; intracellular Trypanosoma cruzi in host cells; activity score (inhibition), % at 5.01 µM; 4.9% of 22,000 active; in the data active = activity score above about 55%;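 note: parasites and compound incubated about four days before reading; 0% = median of neutral control wells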
An asterisk follows results filed as active; . = no result given. The entries come from a sample that favours hits as a whole.

SMILES | INS-1E rescue | A1 apoptosis 2 | T cruzi HTS
COc1ccc(COC[C@]23NC(=S)N[C@H](c4ccccc4O2)[C@H]3CO[Si](C)(C)C(C)(C)C)cc1 | . | 0.7 | .
C=CC(CO)NS(=O)(=O)c1ccc(Br)cc1 (centres undefined) | . | -0.7 | .
C[C@@H]1CN([C@H](C)CO)C(=O)c2cccc(NC(=O)CCCCCC(=O)Nc3ccccc3N)c2O[C@H]1CN(C)Cc1ccccc1 | . | -0.6 | .
C[C@@H]1CN([C@@H](C)CO)C(=O)Cc2cc(NC(=O)c3ccncc3)ccc2O[C@@H]1CN(C)Cc1ccc(C(=O)Nc2ccccc2N)cc1 | -13.1 | 1.5 | 52.7
C[C@H]1CN([C@@H](C)CO)C(=O)c2cccc(NC(=O)c3nc4ccccc4s3)c2O[C@H]1CN(C)Cc1ccc(Oc2ccccc2)cc1 | -24.4 | -0.3 | 68.3*
C=CCNC(=O)[C@H]1[C@@H]2C(=O)O[C@@H](c3ccccc3)[C@@H](c3ccccc3)N2[C@@H](c2ccccc2OCCO)[C@]12C(=O)Nc1ccccc12 | . | -0.9 | .
C[C@@H]1CN([C@@H](C)CO)C(=O)c2cc(NC(=O)CCN3CCOCC3)ccc2O[C@H]1CN(C)S(=O)(=O)c1ccc(Cl)cc1 | -2.6 | . | 5.5
CC(/C=C/C(=O)NO)=C\c1ccccc1OCc1cn(C[C@@H]2CCCN2S(=O)(=O)c2ccc(C)cc2)nn1 | . | 1.0 | .
C[C@H](CO)N1C[C@H](C)[C@@H](CN(C)Cc2ccc(Oc3ccccc3)cc2)Oc2c(NC(=O)C3CCCCC3)cccc2C1=O | -61.7 | . | 75.0*
C[C@@H]1CN([C@H](C)CO)C(=O)c2cccc(NC(=O)Nc3ccc4c(c3)OCO4)c2O[C@@H]1CN(C)Cc1ccc(C(=O)Nc2ccccc2N)cc1 | 10.5 | . | 68.0*
C=CCN1C(=O)[C@@]2(O[C@@H](CCO)[C@H]([Si](C)(C)c3ccc(OC)cc3)[C@H]2C)c2cc(I)ccc21 | . | -2.1 | .
C[C@H]1CN([C@@H](C)CO)C(=O)c2cccc(NC(=O)c3nc4ccccc4s3)c2O[C@H]1CN(C)S(=O)(=O)c1ccccc1 | -39.2 | . | 76.7*
CC1(C)COC(CCC/C=N/NC(=O)CCCCCCC(=O)Nc2ccccc2O)OC1 | -6.8 | . | -3.1
C[C@H](CO)N1C[C@H](C)[C@H](CN(C)C(=O)Nc2ccc(F)cc2)Oc2ncc(C#Cc3ccc(F)cc3)cc2C1=O | . | . | 25.9
COC(=O)CCCCCCC(=O)N/N=C/c1cccc(B(O)O)c1 | -0.7 | 0.1 | -13.2
C[C@@H]1CN([C@H](C)CO)C(=O)Cc2cc(NC(=O)Cc3cn(C)c4ccccc34)ccc2O[C@H]1CN(C)Cc1ccc(Cl)c(Cl)c1 | -17.0 | . | 62.9*
C[C@H](CO)N1C[C@H](C)[C@H](CN(C)C(=O)NC2CCCCC2)Oc2ncc(C#Cc3ccc(C(F)(F)F)cc3)cc2C1=O | -26.8 | . | 88.3*
CN(C)c1ccc(/C=N/NC(=O)c2ccccc2O)cc1 | -23.7 | . | -12.0
COc1ccc(-c2cn(CC(=O)N3CCOCC3)nn2)cc1OC | . | 0.2 | .
COc1cc(/C=N/NC(=O)c2ccccc2O)cc(OC)c1OC | -41.0 | 0.1 | -32.6
O=C(N/N=C/c1cn(Cc2ccccc2)c2ccccc12)c1ccccc1O | -10.3 | . | -25.9
COc1ccc(/C=N/NC(=O)CCCCCCC(=O)Nc2ccccc2O)c(OC)c1 | -1.9 | -0.2 | -8.2
C[C@@H]1CN([C@@H](C)CO)C(=O)c2cccc(NC(=O)c3ccncc3)c2O[C@@H]1CN(C)Cc1ccncc1 | 9.2 | . | -6.6
C=CCNC(=O)[C@H]1[C@@H]2C(=O)O[C@@H](c3ccccc3)[C@@H](c3ccccc3)N2[C@@H](c2ccc(OCCO)cc2)[C@]12C(=O)N(C(=O)OCCOC)c1ccc(C#CCC(C(=O)OC)C(=O)OC)cc12 | . | 1.5 | .
C[C@@H]1CN([C@@H](C)CO)C(=O)Cc2cc(NC(=O)Nc3ccccc3)ccc2O[C@H]1CN(C)Cc1ccc(Oc2ccccc2)cc1 | . | 0.6 | .
Cc1noc(C)c1S(=O)(=O)Nc1ccc2c(c1)C(=O)N([C@H](C)CO)C[C@H](C)[C@@H](CN(C)Cc1ccc(C(=O)Nc3ccccc3N)cc1)O2 | -14.4 | 1.1 | 68.2*
